In one series the test system is PC-3. Description: Induction of senescence in human PC3 cells. The series is classed as functional, cell-based. Summed up: (§1)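 SA-β-galactosidase staining of PC-3 and DU-145 prostate cancer cells after 72 h at 10 µM; adriamycin 20 nM as positive control; expressed as percentage of positively stained cells.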
A further series relates to DU-145. Description: Induction of senescence in human DU145 cells. In kind it is functional, cell-based. The method, boiled down:
as §1

Series [1] has as its system L1210. Description: Antitumor activity in L1210 cells xenografted B6D2F1 mouse at 80 mg/kg, ip relative to control. In kind it is functional. Conditions: route intraperitoneal. The method, boiled down:
(§2)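 Mice grafted with L1210 leukaemia cells on day 0, then dosed i.p. four times weekly on days 1-4 and 8-11. Five mice per group. Outcome is %T/C, the median survival of treated over control. Kruskal-Wallis test followed by Dunn comparisons against control.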

The nature of series [2]: Antiproliferative activity against Hs683 cells after 72 hrs by MTT assay. In kind it is functional, cell-based, Homo sapiens, Hs 683. As to conditions: Homo sapiens, Hs 683, 72 h. The method, boiled down:
(§3)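 Cells cultured with each compound for three days; growth then read by the MTT colorimetric assay and reported as IC50 (µM).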
A general note: Tetrazolium dyes change colour on reduction, which living cells bring about.

In a further series the test system is HCT-15. Description: Antiproliferative activity against HCT15 cells after 72 hrs by MTT assay. The series is classed as functional, cell-based, Homo sapiens. As to conditions: Homo sapiens, HCT-15, 72 h. The method, boiled down:
as §3

Series [3] has as its system L1210. Description: Antitumor activity in L1210 cells xenografted B6D2F1 mouse at 10 mg/kg, ip relative to control. In kind it is functional. Conditions: route intraperitoneal. The method, boiled down:
as §2

Series [4] in a line: Toxicity in ip dosed B6D2F1 mouse. In kind it is organism-based. As to conditions: in vivo. The method, boiled down: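 Acute MTD was set by a single i.p. dose to groups of three healthy female B6D2F1 mice, at 2.5, 5, 10, 20, 40, 80 and 160 mg/kg. The MTD is the dose just below the lowest dose that killed at least one mouse.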
Series [5] deals with L1210. Kind of series: Antitumor activity in L1210 cells xenografted B6D2F1 mouse at 120 mg/kg, ip relative to control. In kind it is functional. Conditions: route intraperitoneal. The method, boiled down: as §2
Series [6] concerns Mus musculus. Kind of series: Toxicity in B6D2F1 mouse at 120 mg/kg, ip. In kind it is organism-based. More on the design: dose 120 mg/kg, route intraperitoneal. As to conditions: in vivo. Summed up:
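Healthy female B6D2F1 mice, 10 per group, dosed i.p. in DMSO/saline (5:95 v/v) three times weekly for five weeks at two levels set relative to MTD; sacrificed 3 days after final dose; platelet, RBC and WBC counted by Coulter counter.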

Series [7] relates to L1210. Description: Antitumor activity in L1210 cells xenografted B6D2F1 mouse at 20 mg/kg, ip relative to control. Conditions: route intraperitoneal. In kind it is functional. Summed up:
as §2

In series [8] the test system is MCF7. Description: Antiproliferative activity against MCF7 cells after 72 hrs by MTT assay. The series is classed as functional, cell-based, Homo sapiens. As to conditions: Homo sapiens, MCF7, 72 h. Summed up:
as §3

The nature of series [9]: Antiproliferative activity against U373MG cells after 72 hrs by MTT assay. The series is classed as functional, cell-based, Homo sapiens, U-373MG ATCC. Conditions: Homo sapiens, U373 MG, 72 h. Summed up: as §3
The subject of series [10] is Mus musculus. Kind of series: Hematotoxicity in ip dosed B6D2F1 mouse assessed as decrease in platelet count. In kind it is organism-based. Conditions: in vivo. The method, boiled down:
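Healthy female B6D2F1 mice, 10 per group, dosed i.p. three times weekly for five weeks at two dose levels set relative to MTD. Vehicle DMSO/saline 5:95 v/v. Killed 3 days after the last dose; blood platelet, RBC and WBC counts taken with a Coulter counter.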

The subject of series [11] is L1210. Description: Antitumor activity in L1210 cells xenografted B6D2F1 mouse at 40 mg/kg, ip relative to control. The series is classed as functional. Conditions: route intraperitoneal. Summed up: as §2
For series [12], the system named is A549. Kind of series: Antiproliferative activity against A549 cells after 72 hrs by MTT assay. In kind it is functional, cell-based, Homo sapiens. As to conditions: Homo sapiens, A549, 72 h. Summed up: as §3
The subject of the next series is LoVo. Description: Antiproliferative activity against LoVo cells after 72 hrs by MTT assay. Conditions: Homo sapiens, LoVo, 72 h. The series is classed as functional, cell-based, Homo sapiens. The method, boiled down: as §3
The target of series [13] is DNA topoisomerase 2-alpha (Homo sapiens) (UniProt P11388). Kind of series: Inhibition of human topoisomerase 2-mediated kinetoplast DNA […] at 50 uM. Summed up: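 Topoisomerase II strand-passage activity by kDNA decatenation; compounds at 50 µM; catenated networks stay in wells, decatenated kDNA enters ethidium bromide-stained agarose gel; no-enzyme and no-drug reactions as controls.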
Sequence of DNA topoisomerase 2-alpha (Homo sapiens) (P11388 whole entry): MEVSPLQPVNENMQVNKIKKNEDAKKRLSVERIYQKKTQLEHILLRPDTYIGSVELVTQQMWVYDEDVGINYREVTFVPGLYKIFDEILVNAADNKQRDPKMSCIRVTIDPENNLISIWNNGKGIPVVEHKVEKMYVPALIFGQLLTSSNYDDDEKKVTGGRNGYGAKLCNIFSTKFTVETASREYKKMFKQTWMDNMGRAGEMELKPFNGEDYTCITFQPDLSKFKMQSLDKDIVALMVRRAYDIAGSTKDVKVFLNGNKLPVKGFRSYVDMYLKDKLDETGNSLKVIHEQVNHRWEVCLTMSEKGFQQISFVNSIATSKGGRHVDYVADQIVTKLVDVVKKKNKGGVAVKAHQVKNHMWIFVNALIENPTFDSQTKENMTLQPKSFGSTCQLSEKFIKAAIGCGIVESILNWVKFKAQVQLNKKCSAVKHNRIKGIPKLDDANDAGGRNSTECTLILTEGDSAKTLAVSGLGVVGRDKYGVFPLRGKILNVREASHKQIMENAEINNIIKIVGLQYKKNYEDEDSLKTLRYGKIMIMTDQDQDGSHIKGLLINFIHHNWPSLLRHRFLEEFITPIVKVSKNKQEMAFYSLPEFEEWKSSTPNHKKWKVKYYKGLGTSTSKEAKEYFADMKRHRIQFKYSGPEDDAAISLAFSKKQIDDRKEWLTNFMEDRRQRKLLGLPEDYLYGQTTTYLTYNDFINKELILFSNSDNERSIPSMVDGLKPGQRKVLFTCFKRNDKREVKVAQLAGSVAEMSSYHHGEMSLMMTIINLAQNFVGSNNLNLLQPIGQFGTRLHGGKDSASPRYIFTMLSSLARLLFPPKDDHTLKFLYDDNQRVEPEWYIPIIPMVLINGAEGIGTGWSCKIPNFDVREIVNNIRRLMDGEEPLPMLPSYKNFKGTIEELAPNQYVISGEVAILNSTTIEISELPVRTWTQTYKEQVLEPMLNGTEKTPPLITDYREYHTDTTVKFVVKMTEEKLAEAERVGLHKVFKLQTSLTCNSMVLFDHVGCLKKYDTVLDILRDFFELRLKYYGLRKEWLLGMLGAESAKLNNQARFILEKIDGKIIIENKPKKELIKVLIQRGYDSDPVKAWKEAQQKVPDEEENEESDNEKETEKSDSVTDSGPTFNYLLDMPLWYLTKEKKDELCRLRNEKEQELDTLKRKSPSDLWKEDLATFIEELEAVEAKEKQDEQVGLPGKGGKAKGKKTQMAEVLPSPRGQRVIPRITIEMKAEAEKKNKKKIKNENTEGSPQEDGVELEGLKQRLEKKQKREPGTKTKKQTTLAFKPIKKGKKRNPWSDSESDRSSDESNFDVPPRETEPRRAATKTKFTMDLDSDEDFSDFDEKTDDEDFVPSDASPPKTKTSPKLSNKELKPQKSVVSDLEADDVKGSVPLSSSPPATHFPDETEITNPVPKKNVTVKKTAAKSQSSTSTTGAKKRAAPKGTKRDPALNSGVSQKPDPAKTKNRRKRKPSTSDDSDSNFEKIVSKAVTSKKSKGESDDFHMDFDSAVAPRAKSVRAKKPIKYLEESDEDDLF

The test system of series [14] is A549. Description: Antitumor activity against human A549 cells xenografted in mouse at 10 mg/kg, iv. The series is classed as functional, organism-based. Set-up: dose 10 mg/kg. The method, boiled down: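 Human A549 NSCLC cells grafted orthotopically into the lungs of immunocompromised mice. Compound given i.v. at 10 mg/kg. Survival gain assessed by survival curve analysis.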
On the technique in general: Xenograft models place foreign cells or tissue in a host animal.

Series [15] relates to MCF7. Kind of series: Induction of apoptosis in human MCF7 cells assessed as p53 activation. The series is classed as functional, cell-based. The method, boiled down: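 MCF-7 cells treated and p53 activation assessed by immunoblotting, with tubulin as loading control. Adriamycin (2.5 µM, 24 h) served as positive control.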
A further series has as its system MDA-MB-231. Kind of series: Antitumor activity against human MDA-MB-231 cells xenografted in immunocompromised mouse at 10 mg/kg, iv.
Series [16] addresses T1, DNA topoisomerase 1 (Homo sapiens) (UniProt P11387).
T1 sequence (whole entry): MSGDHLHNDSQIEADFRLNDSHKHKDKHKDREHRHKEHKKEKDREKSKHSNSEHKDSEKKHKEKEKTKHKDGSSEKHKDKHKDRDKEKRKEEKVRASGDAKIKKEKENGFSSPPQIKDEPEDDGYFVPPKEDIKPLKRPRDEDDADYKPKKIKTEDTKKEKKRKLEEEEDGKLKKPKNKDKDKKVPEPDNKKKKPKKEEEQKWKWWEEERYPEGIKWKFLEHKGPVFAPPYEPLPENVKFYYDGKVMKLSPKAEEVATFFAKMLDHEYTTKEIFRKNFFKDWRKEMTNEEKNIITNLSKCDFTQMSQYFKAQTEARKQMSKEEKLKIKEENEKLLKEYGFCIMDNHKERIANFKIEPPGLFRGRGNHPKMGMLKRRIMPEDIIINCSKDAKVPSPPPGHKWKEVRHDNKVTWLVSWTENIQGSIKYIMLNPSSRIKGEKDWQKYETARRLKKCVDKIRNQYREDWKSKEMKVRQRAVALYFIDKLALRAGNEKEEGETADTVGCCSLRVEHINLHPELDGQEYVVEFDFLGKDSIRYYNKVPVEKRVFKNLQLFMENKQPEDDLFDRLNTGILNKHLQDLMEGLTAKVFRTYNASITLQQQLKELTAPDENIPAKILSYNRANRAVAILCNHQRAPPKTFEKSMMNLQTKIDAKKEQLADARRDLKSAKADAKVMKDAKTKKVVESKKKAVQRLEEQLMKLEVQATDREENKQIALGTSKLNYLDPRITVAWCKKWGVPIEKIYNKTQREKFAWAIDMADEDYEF
Kind of series: Inhibition of human topoisomerase 1 by DNA unwinding test. The method, boiled down: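 DNA unwinding assay: relaxed pBR322 plasmid converted to supercoiled form in presence of topoisomerase I; compounds at final 4–32 µM (one up to 15–55 µM); ethidium bromide-stained agarose gels; UC50 taken as concentration shifting relaxed band to midpoint between supercoiled and relaxed states.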

For a further series, the species on record is Homo sapiens. Kind of series: Inhibition of human topoisomerase 2 at 50 uM by plasmid linearization assay.

Calls of active or inactive are those of the source. No cut-off for these calls is given here. Where only a bound is given, the exact number is not on record here.

On to `COc1cccc2c1C(=O)c1c(O)c3c(c(O)c1C2=O)C[C@@](O)(C(=O)CO)C[C@@H]3O[C@H]1C[C@H](N)[C@H](O)[C@H](C)O1`, for which the result in the series with PC-3 was inactive. For the same compound, the result with DU-145 was Active.
A word on the IC50: it is the midpoint of a concentration-inhibition curve. As for `CN(C)CCN1C(=O)c2cccc3cc(/N=C\c4cc5c(cc4[N+](=O)[O-])OCO5)cc(c23)C1=O`, the Activity is recorded as over 300% in the series with L1210 [1]; 215% with L1210 [3]; 40% in the series with L1210 [5]; “Toxic” with Mus musculus [6]; 195% in the series with L1210 [7]; “Toxic” in the series with Mus musculus [10]. The Activity with L1210 [11] turned out to be 278%. In addition, the IC50 in series [2] is over 10 µM; with HCT-15, over 10 µM; in the series with MCF7 [8], over 10 µM; in [9], 5 µM; with A549 [12], over 10 µM; in the series on LoVo, over 10 µM. In series [4], this compound registered an MTD of over 160 mg/kg.
Regarding `CN(C)CCN1C(=O)c2cccc3cc(N)cc(c23)C1=O`, the outcome (in series [13]; in the series on MCF7 [15]; with MDA-MB-231; in the series filed under Homo sapiens) was Active. The result in the series on A549 [14] was inactive. Also, the UC50 in series [16] worked out at 8 µM.

The values above are taken from ChEMBL document CHEMBL1148725, “2,2,2-Trichloro-N-({2-[2-(dimethylamino)ethyl]-1,3-dioxo-2,3-dihydro-1H-benzo[de]isoquinolin- 5-yl}carbamoyl)acetamide (UNBS3157), a novel nonhematotoxic naphthalimide derivative with potent antitumor activity” (J Med Chem, 2007).
